Compounds with a hit are over-represented: about 2.9% of the library has one in this group of screens.
DENV2 CPE rescue – inhibitors of DENV2 cytopathic effect, primary screen, cell-based, plate reader, single concentration; DENV2-infected cells, cytopathic effect rescue; CPE inhibition, % at 9.99 µM; 350,000 compounds, 1.7% hits; AID 651640, 2012; in the data active = CPE inhibition above about 20%, passing the limit was not always enough; inconclusive = no clear call, values can overlap the other calls; tested in BHK-21 cells;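 note: 0% = median of neutral control wells and 100% = median of positive control wells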
E-sel inducer – E-selectin induction in HUVECs, primary screen, imaging, HUVEC, immunofluorescence imaging, single point. AID 686992, 2013. P16581. 260,000 compounds, 0.37% hits. activation, % at 7.58 µM. normalized: neutral wells 0, TNF-alpha wells 100;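 active = mean E-selectin-positive cell signal at least 10% of the positive control, reached in at least 60% of replicates, without over 20% cell loss; inconclusive = no rule given, readout overlaps actives, possibly toxicity-flagged; inactive = the rest, including those meeting only one limit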
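Test system: HUVEC; input: 3,000 HUVEC/well; measured by: immunofluorescence imaging; read-out: % PE-positive cells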
SIRT5 block – SIRT5 desuccinylase inhibitors, primary screen, biochemical, fluorescence imaging, single point, set 5; 330,000 compounds, 1.1% hits; NAD-dependent protein deacylase sirtuin-5, mitochondrial (Homo sapiens), Q9NXA8; inhibition, % at 15 µM; Purified SirT5, succinyl-peptide AMC, trypsin-coupled fluorescence; in the data active = inhibition above about 15%; inconclusive = no clear call, values can overlap the other calls
Target sequence (Q9NXA8 whole entry, looked up): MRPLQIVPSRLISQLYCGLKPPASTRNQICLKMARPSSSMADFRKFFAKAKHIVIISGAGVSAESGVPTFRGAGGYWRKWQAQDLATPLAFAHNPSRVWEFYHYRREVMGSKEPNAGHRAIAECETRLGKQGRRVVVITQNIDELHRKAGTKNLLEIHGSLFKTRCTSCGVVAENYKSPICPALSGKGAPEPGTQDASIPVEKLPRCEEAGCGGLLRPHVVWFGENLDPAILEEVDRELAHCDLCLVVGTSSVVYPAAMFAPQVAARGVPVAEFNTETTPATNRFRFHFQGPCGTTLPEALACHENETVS
* = called active by the depositor; ? = inconclusive; nt = no result shown.

SMILES | DENV2 CPE rescue | E-sel inducer | SIRT5 block
O=C(NCCc1c[nH]c2ccccc12)/C(=C\c1cccnc1)NC(=O)c1ccccc1Br | 41.5* | 13.9 | -0.1
COc1ccc(S(=O)(=O)Nc2ccc3c(c2)C(=O)N([C@H](C)CO)C[C@H](C)[C@@H](CN(C)C(=O)Nc2cccc4ccccc24)O3)cc1 | -10.4 | 64.4* | 2.2
O=C(Cc1cccc([N+](=O)[O-])c1)Nc1ccc(C(=O)N2CCCCC2)cc1 | 81.3* | -0.1 | nt
Cc1ccc(S(=O)(=O)NCc2ccc(C(=O)N3CCc4ccccc4C3)cc2)cc1 | 2.6 | nt | -1.5
CC(=O)Nc1cccc(Nc2cc(C)nn2C)c1 | 73.0* | -0.1 | 0.1
Cc1cccc(C)c1NC(=O)C[N+](C)(C)CC(O)COc1cccc2ccccc12 (centres undefined) | 5.8 | nt | 0.6
CN1C(=O)c2cc(NC(=O)c3cccs3)ccc2OC[C@@H]2O[C@H](CC(=O)N3CCOCC3)CC[C@H]21 | 4.6 | 0.2 | 3.0
CCOc1ccc(NC(=O)c2ccccc2NS(=O)(=O)c2ccc(F)cc2)c([N+](=O)[O-])c1 | nt | 0.1 | nt
COc1ccc(-c2sc3cc(OC)c(OC)cc3c2C#CC(C)(C)O)cc1 | 23.8* | 0.5 | -5.5
COc1ccc2c3c([nH]c2c1)[C@@H](CO)N(C(=O)c1ccccn1)CC31CCN(C(=O)C2CCC2)CC1 | 2.3 | -0.1 | -0.5
CO[C@@H]1CN(C)C(=O)c2cc(NC(C)=O)ccc2OC[C@H](C)N(C(=O)c2ccccc2)C[C@@H]1C | -8.2 | 0.1 | 0.6
CN(CCO)c1ccc2c(c1)OC[C@H](Cc1ccccc1)NS2(=O)=O | -3.2 | 1.5 | -6.5
C[C@@H]1CN([C@H](C)CO)C(=O)c2cc(N(C)C)ccc2O[C@@H](C)CCCCO[C@H]1CN(C)C(=O)c1ccncc1 | nt | 0.1 | nt
CCCN(CCC)Cc1c(C(=O)N/N=C/c2ccoc2)nnn1-c1nonc1N | 0.6 | 0.4 | 3.2
C1=C(c2ccccc2)CCN(c2ncnc3nc[nH]c23)C1 | 16.5 | 0.0 | nt
CCCC#Cc1ccc2c(c1)O[C@H](CN(C)S(=O)(=O)c1cccc(F)c1)[C@@H](C)CN([C@@H](C)CO)S2(=O)=O | -10.7 | -0.1 | -1.1
CC(C)[C@H](NC(=O)C1CCCC1)C(=O)N1CCC[C@H]1C(=O)NCc1ccccc1 | 7.6 | 0.2 | 1.7
CN(C)CCN1CCN(C2CN(Cc3cn(Cc4ccccc4C(F)(F)F)nn3)S(=O)(=O)C2)CC1 (centres undefined) | -5.6 | 0.0 | 20.6*
CCCN(C)C[C@@H]1OCCCC[C@H](C)Oc2ccc(N(C)C)cc2C(=O)N([C@H](C)CO)C[C@@H]1C | 68.9* | -0.2 | 4.6
Cc1c(Cl)c([N+](=O)[O-])nn1CC(=O)NCc1cccnc1 | -5.7 | nt | -7.0
O=C(NCCCN1CCOCC1)c1ccc(Cl)cc1[N+](=O)[O-] | 3.4 | nt | -7.1
CC(=O)c1cccc(NC(=O)C2=CN3CCS(=O)(=O)N=C3C=C2)c1 | -0.8 | 75.2* | 1.3
Cc1ccc(S(=O)(=O)N(C)C[C@@H]2OCCCC[C@H](C)Oc3ccc(NS(=O)(=O)c4ccccc4)cc3C(=O)N([C@@H](C)CO)C[C@@H]2C)cc1 | -0.6 | 0.3 | 0.8
CN1c2ccc(C3=CCCCC3)cc2[C@H]2[C@H](CCN2C(=O)C2CC2)[C@@H]1CO | 45.5* | nt | 19.6*
CCS(=O)(=O)N1CC2(C1)[C@@H](c1ccccc1)[C@H](CO)N2Cc1ccccn1 | 21.7* | 0.2 | 5.8
CO[C@@H]1CN(C)C(=O)c2ccc(NC(=O)c3ccc(Oc4ccccc4)cc3)cc2OC[C@H](C)NC[C@@H]1C | ? | 0.1 | 0.2
C/C=C/c1ccc([C@H]2[C@@H](CO)N(CC3CCCCC3)[C@H]2CNC(C)=O)cc1 | ? | 0.6 | 0.6
COCCNCCCCSc1ccc(Cl)cc1 | 0.4 | 0.1 | -4.6

Assay outcomes (PubChem BioAssay)
